Assay results taken from ChEMBL document CHEMBL3997798, “Novel Selective Estrogen Receptor Downregulators (SERDs) Developed against Treatment-Resistant Breast Cancer” (J Med Chem, 2017).

What was measured:
[1] = system: Plasma; assay: Drug uptake in mouse plasma at 100 mg/kg, po via gavage at 0.5 to 4 hrs post dose by LC-MS/MS analysis; type: ADME, organism-based; conditions: in vivo
Procedure, shortened: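 Plasma concentrations in mice were measured at 0.5 and 4 h after a 100 mg/kg oral dose given as a 0.5% CMC suspension.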

[2] = Oral bioavailability in rat; type: ADME, organism-based; conditions: in vivo

| Drug uptake [1] | bioavailability [2] [%] | SMILES |
| --- | --- | --- |
| Active |  | Cc1ccc(C(=O)c2sc3cc(O)ccc3c2Oc2ccc(/C=C/C(=O)O)cc2)c(C)c1 |
|  | > 60 | Oc1ccc2c(c1)CC[C@H](c1ccccc1)[C@@H]2c1ccc(OCCN2CCCC2)cc1 [LASOFOXIFENE] |
| Active |  | Cc1cc(Cl)cc(C)c1C(=O)c1sc2cc(O)ccc2c1Oc1ccc(/C=C/C(=O)O)cc1 |
| Active |  | Cc1cc(F)cc(C)c1C(=O)c1sc2cc(O)ccc2c1Oc1ccc(/C=C/C(=O)O)cc1 [RINTODESTRANT] |
